Measurements as given in ChEMBL document CHEMBL1152138, “Clubbed [1,2,3] triazoles by fluorine benzimidazole: a novel approach to H37Rv inhibitors as a potential treatment for tuberculosis” (Bioorg Med Chem Lett, 2008).
Values after ≈ are worked out from the molar mass of the structure shown. Values joined by “and” are separate entries in the source; they are usually repeats but may differ in a detail not shown here. Equal entries are not always repeated.

Assays:
[1] = test system: Pseudomonas aeruginosa; assay: Antimicrobial activity against Pseudomonas aeruginosa after 24 hrs by well diffusion method; assay type: functional
How it was run: (§1)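 Well diffusion on nutrient agar. 10 mm wells cut with a sterile cork borer. Plates swab-inoculated from a 24 h bacterial subculture in nutrient broth. Compounds dissolved in chloroform and added to wells at 50 and 100 µM. Gentamycin used as standard. % inhibition derived from inhibition zone diameter.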

[2] = test system: Staphylococcus aureus; assay: Antimicrobial activity against Staphylococcus aureus after 24 hrs by well diffusion method; assay type: functional; how it was run: as §1
[3] = test system: Salmonella typhi; assay: Antimicrobial activity against Salmonella typhosa after 24 hrs by well diffusion method; assay type: functional, Salmonella enterica subsp. enterica serovar Typhi; how it was run: as §1
[4] = Cytotoxicity against african green monkey Vero C1008 cells at 6.25 to 50 ug/mL by neutral-red uptake assay; assay type: cell-based; settings: chlorocebus sabaeus
How it was run: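 Vero C-1008 cells exposed to compounds at 6.25–50 µg/mL. Cytotoxicity read out by neutral red uptake.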

[5] = test system: Escherichia coli; assay: Antimicrobial activity against Escherichia coli after 24 hrs by well diffusion method; assay type: functional; how it was run: as §1
[6] = test system: Mycobacterium tuberculosis; assay: Antitubercular activity against Mycobacterium tuberculosis H37Rv ATCC 27294 by microplate alamar blue assay; assay type: functional
How it was run: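 Compounds active in the primary screen were retested at lower concentrations against H37Rv by Microplate Alamar Blue Assay. MIC taken as the lowest concentration giving a 95% reduction in fluorescence relative to controls. Rifampin used as reference.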

[7] = test system: Mycobacterium tuberculosis; assay: Antitubercular activity against Mycobacterium tuberculosis H37Rv ATCC 27294 at 6.25 ug/mL by microplate alamar blue assay; assay type: functional; settings: read-out: GI
How it was run: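 Primary screen against M. tuberculosis H37Rv (ATCC 27294) at a single concentration of 6.25 µg/mL. Broth microdilution Microplate Alamar Blue Assay in BACTEC 12B medium. Fluorescent compounds were instead run in the BACTEC 460 radiometric system. Percent growth inhibition reported; >95% counted as active. Rifampin used as reference.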

For `Fc1cccc(-c2nc3ccccc3n2Cc2cn(-c3ccc(F)c(F)c3F)nn2)c1`, the “inhibition zone (IZ)” value [1] was 33 mm, the “inhibition zone (IZ)” value [2] was 31 mm and the “inhibition zone (IZ)” value [3] was 30 mm. For the same compound, the Activity [4] was “Non-toxic”, the “inhibition zone (IZ)” value [5] was 29 mm and the MIC [6] was over 6.25 mg/L.

With `Fc1cccc(-c2nc3ccccc3n2Cc2cn(-c3ccc(F)cc3F)nn2)c1` the “inhibition zone (IZ)” value [1] was 34 mm, the “inhibition zone (IZ)” value [2] was 33 mm and the “inhibition zone (IZ)” value [3] was 31 mm. The Activity [4] was “Non-toxic”, the “inhibition zone (IZ)” value [5] was 32 mm and the inhibition of growth at 6.25 µg/mL [7] was 96%. The MIC [6] was 0.32 µM and > 6.25 µg/mL.

In the case of `Cc1ccc(-n2cc(Cn3c(-c4cccc(F)c4)nc4ccccc43)nn2)cc1`, the “inhibition zone (IZ)” value [1] is reported as 20 mm, the “inhibition zone (IZ)” value [2] is reported as 18 mm and the “inhibition zone (IZ)” value [3] is reported as 17 mm. For the same compound, the Activity [4] was “Non-toxic”, the “inhibition zone (IZ)” value [5] was 19 mm and the MIC [6] was over 12.5 mg/L.

In the case of `Cc1ccccc1-n1cc(Cn2c(-c3cccc(F)c3)nc3ccccc32)nn1`, the “inhibition zone (IZ)” value [1] is reported as 19 mm, the “inhibition zone (IZ)” value [2] is reported as 16 mm and the “inhibition zone (IZ)” value [3] is reported as 17 mm. The Activity [4] was “Non-toxic”, the “inhibition zone (IZ)” value [5] was 14 mm and the MIC [6] was over 12.5 mg/L.

For `COc1ccc(-n2cc(Cn3c(-c4cccc(F)c4)nc4ccccc43)nn2)cc1`, the “inhibition zone (IZ)” value [1] was 26 mm, the “inhibition zone (IZ)” value [2] was 20 mm and the “inhibition zone (IZ)” value [3] was 21 mm. The Activity [4] was “Non-toxic”, the “inhibition zone (IZ)” value [5] was 18 mm and the inhibition of growth at 6.25 µg/mL [7] was 96%. For the same compound, the MIC [6] was 6.25 µM and > 6.25 µg/mL.

With `Fc1ccc(-n2cc(Cn3c(-c4cccc(F)c4)nc4ccccc43)nn2)cc1` the “inhibition zone (IZ)” value [1] was 19 mm, the “inhibition zone (IZ)” value [2] was 26 mm and the “inhibition zone (IZ)” value [3] was 19 mm. The Activity [4] was “Non-toxic”, the “inhibition zone (IZ)” value [5] was 20 mm and the inhibition of growth at 6.25 µg/mL [7] was 96%. For the same compound, the MIC [6] was 0.58 µM and > 6.25 µg/mL.

In the case of `Fc1cccc(-c2nc3ccccc3n2Cc2cn(-c3ccc(F)c(F)c3)nn2)c1`, the “inhibition zone (IZ)” value [1] is reported as 31 mm, the “inhibition zone (IZ)” value [2] is reported as 32 mm and the “inhibition zone (IZ)” value [3] is reported as 29 mm. For the same compound, the Activity [4] was “Non-toxic”, the “inhibition zone (IZ)” value [5] was 30 mm and the inhibition of growth at 6.25 µg/mL [7] was 96%. The MIC [6] was 0.34 µM and > 6.25 µg/mL.

With `Cc1ccc(-n2cc(Cn3c(-c4cccc(F)c4)nc4ccccc43)nn2)c(F)c1` the “inhibition zone (IZ)” value [1] was 13 mm, the “inhibition zone (IZ)” value [2] was 18 mm and the “inhibition zone (IZ)” value [3] was 18 mm. The Activity [4] was “Non-toxic”, the “inhibition zone (IZ)” value [5] was 21 mm and the inhibition of growth at 6.25 µg/mL [7] was 96%. The MIC [6] was 3.13 µM and > 6.25 µg/mL.

In the case of `COc1ccccc1-n1cc(Cn2c(-c3cccc(F)c3)nc3ccccc32)nn1`, the “inhibition zone (IZ)” value [1] is reported as 24 mm, the “inhibition zone (IZ)” value [2] is reported as 21 mm and the “inhibition zone (IZ)” value [3] is reported as 23 mm. The Activity [4] was “Non-toxic”, the “inhibition zone (IZ)” value [5] was 19 mm and the MIC [6] was over 6.25 mg/L.

For `Fc1cccc(-c2nc3ccccc3n2Cc2cn(-c3ccccc3)nn2)c1`, the “inhibition zone (IZ)” value [1] was 28 mm, the “inhibition zone (IZ)” value [2] was 26 mm and the “inhibition zone (IZ)” value [3] was 18 mm. The Activity [4] was “Non-toxic”, the “inhibition zone (IZ)” value [5] was 17 mm and the MIC [6] was over 6.25 mg/L.

Compound GENTAMICIN has an inhibition zone (IZ) ([3]; Salmonella enterica subsp. enterica serovar Typhi) of 30 mm.

For `Fc1cccc(-c2nc3ccccc3n2Cc2cn(-c3ccc(C(F)(F)F)cc3)nn2)c1`, the “inhibition zone (IZ)” value [1] was 13 mm, the “inhibition zone (IZ)” value [2] was 18 mm and the “inhibition zone (IZ)” value [3] was 18 mm. For the same compound, the Activity [4] was “Non-toxic”, the “inhibition zone (IZ)” value [5] was 21 mm and the MIC [6] was over 6.25 mg/L.

For `CO[C@H]1/C=C/O[C@@]2(C)Oc3c(C)c(O)c4c(O)c(c(/C=N/N5CCN(C)CC5)c(O)c4c3C2=O)NC(=O)/C(C)=C\C=C\[C@H](C)[C@H](O)[C@@H](C)[C@@H](O)[C@@H](C)[C@H](OC(C)=O)[C@@H]1C` [RIFAMPIN], the MIC [6] was 0.015 mg/L (≈ 0.0182 µM).
